The source of these data is ChEMBL document CHEMBL3877295, “Discovery of novel 3-hydroxypicolinamides as selective inhibitors of HIV-1 integrase-LEDGF/p75 interaction” (Eur J Med Chem, 2017).

Data set [1] is described as follows: Cytotoxicity against human C8166 cells assessed as reduction in cell viability after 72 hrs by MTT assay. It counts as toxicity, cell-based. On the technique in general: Tetrazolium assays rely on reduction of a dye to a coloured formazan, in cell work by metabolically active cells.
A short description of data set [2]: Inhibition of HIV1 recombinant GST/His-tagged integrase strand transfer activity expressed in Escherichia coli BL21(DE3) using 5'-end 32P labeled linear 21-mer substrate preincubated for 30 mins followed by substrate addition measured after 1 hr by PAGE analysis. Details: species or system Human immunodeficiency virus 1. The method, boiled down: (§1)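 Recombinant wild-type integrase (200 nM final) preincubated with inhibitor in 50 mM NaCl, 1 mM HEPES pH 7.5, 10% glycerol, 7.5 mM MnCl2, 0.1 mg/mL BSA. Substrate: 21-mer top strand 5'-labelled with [γ-32P]ATP by T4 polynucleotide kinase, kinase heat-killed at 95 °C for 15 min, annealed to 1.5-fold molar excess bottom strand, and spin-column cleaned.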

Data set [3] deals with Human immunodeficiency virus 1. The experiment in a line: Antiviral activity against HIV1 3B infected in human C8166 cells assessed as reduction in virus-induced cytopathic effect by MTT assay. Format: functional, cell-based. As to conditions: Human immunodeficiency virus 1, 3B. A general note: Protection from cytopathic effect is a common read-out in antiviral testing.
The nature of data set [4]: Therapeutic Index, ratio of CC50 for human C8166 cells to EC50 for HIV1 3B infected in human C8166 cells. As to conditions: read-out: Ratio CC50/EC50. It counts as cell-based.
Data set [5] can be described thus: Inhibition of HIV1 recombinant GST/His-tagged integrase 3'-processing activity expressed in Escherichia coli BL21(DE3) assessed as reduction in 19-mer product using 5'-end 32P labeled linear 21-mer substrate preincubated for 30 mins followed by substrate addition measured after 1 hr by PAGE analysis. Details: species or system Human immunodeficiency virus 1. In short, it runs like this: as §1

Data set [6] in a line: Inhibition of HIV1 His6-tagged integrase/FLAG-tagged LEDGF/p75 protein-protein interaction expressed in Escherichia coli BL21(DE3) preincubated with integrase for 30 mins followed by LEDGF/p75 addition measured after 60 mins by AlphaScreen assay. In short, it runs like this: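 His6-integrase (300 nM final) preincubated with compound […] for 30 min at 4 °C. FLAG-LEDGF/p75 (300 nM final) added for 60 min at 4 °C. Ni-chelate donor and anti-FLAG acceptor beads (20 µg/mL each) added for 1 h at 30 °C, then acceptor emission read.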
In general terms: Alpha assays give light when donor and acceptor beads are brought close together.

A short description of data set [7]: Inhibition of HIV1 GST-tagged integrase and His6-tagged integrase mutant dimerization expressed in Escherichia coli BL21(DE3) after overnight incubation by AlphaScreen assay. Also noted: species or system Human immunodeficiency virus 1.
The nature of data set [8]: Cytotoxicity against human MT4 cells assessed as reduction in cell viability after 72 hrs by MTT assay. Format: toxicity, cell-based.
The subject of data set [9] is Human immunodeficiency virus 1. The experiment in a line: Antiviral activity against HIV1 3B infected in human MT4 cells assessed as reduction in virus-induced cytopathic effect by MTT assay. Format: functional, cell-based. As to conditions: Human immunodeficiency virus 1, 3B.
Data set [10] is described as follows: Therapeutic Index, ratio of CC50 for human MT4 cells to EC50 for HIV1 3B infected in human MT4 cells. Format: cell-based. As to conditions: read-out: Ratio CC50/EC50.

Bounds are passed on as bounds.

As usually defined, the CC50 is the concentration that lowers cell viability or growth by half. Usually IC50 stands for the concentration that gives 50% inhibition. One may read the EC50 as the concentration at which the effect is half-maximal.

In the case of `O=C(NCc1ccc(F)cc1)c1nc(N2CCCCS2(=O)=O)c2cccnc2c1O`, the 50% cytotoxic concentration (CC50) at 72 h in [1] stood at 123 µM. Moreover, the results for the IC50 in [2] and in [5] were 0.0008 µM and 0.0054 µM, respectively. The EC50 in data set [3] came out at 0.00233 µM. Moreover, the selectivity ratio in data set [4] is 52800.
As to `O=C(NCc1ccc(F)cc1)c1ncccc1F`, the half-inhibitory concentration (IC50) in data set [6], in data set [2] and in data set [5] was > 20 µM each time.
As for `O=C(NCc1ccc(F)cc1)c1cccc(O)n1`, the IC50 in [6], in [2] and in [5] was > 20 µM each time.
With `O=C(NCC1CCCCC1)c1ncccc1O`, the values for the IC50 in data set [6], in [2] and in data set [5] were 19 µM, > 20 µM and > 20 µM, respectively. The cytotoxic concentration (CC50) at 72 h in [1] stood at 137 µM. Besides, in [3], the EC50 was determined as 66.2 µM. The selectivity ratio in data set [4] was 2.1.
Turning to `O=C(NCc1ccc(F)cc1)c1ncccc1O`, the half-maximal inhibitory concentration (IC50) in data set [6] is 8.6 µM; in data set [2], > 20 µM; in [5] it was > 20 µM; in [7] it was 6.1 µM. Besides, the cytotoxic concentration (CC50) at 72 h in data set [1] was found to be 114 µM. In addition, the EC50 in [3] came out at 77.6 µM. Besides, in data set [4], the selectivity ratio amounted to 1.5.
As for `Nc1cccc(C(=O)NCc2ccco2)c1O`, the IC50 was 51 µM in data set [6] and > 100 µM in data set [2].
With `O=C(NCc1ccc(F)cc1)c1cc(O)ccn1`, the IC50 in data set [6], in [2] and in data set [5] was > 20 µM in each case.
As for `CC(C)CN(Cc1ccc(F)cc1)C(=O)c1ncccc1O`, the IC50 in [6], in data set [2] and in data set [5] was > 20 µM in each case. In addition, the CC50 at 72 h in data set [8] came to 247 µM. Moreover, the EC50 in data set [9] stood at 270 µM. In addition, the selectivity ratio in [10] is < 1.
For `Nc1ccc(CNC(=O)c2ncccc2O)cc1`, the IC50 in [6] is 1.7 µM; in data set [2], > 20 µM; in [5], > 20 µM; in data set [7], 4 µM. In addition, in [1], the CC50 at 72 h is > 596 µM. The 50% effective concentration (EC50) in data set [3] came to 260 µM. Further, the selectivity ratio in data set [4] is > 2.3.
In the case of `O=C(NCc1cccs1)c1ncccc1O`, the IC50 in data set [6] is 7.5 µM; in data set [2], > 20 µM; in data set [5], > 20 µM; in [7], 8 µM. In addition, the CC50 at 72 h in data set [1] was 218 µM. Moreover, the EC50 in data set [3] came to 75.6 µM. The selectivity ratio in [4] came to 2.9.
Turning to `CCCCNC(=O)c1ncccc1O`, the IC50 in data set [6], in data set [2] and in data set [5] was > 20 µM in each case. Moreover, the CC50 at 72 h in data set [1] is > 1000 µM. In addition, the EC50 in data set [3] was > 500 µM.
`O=C(NCc1ccc(F)cc1)c1ccccn1`: the IC50 in data set [6], in data set [2] and in data set [5] was > 20 µM each time.
Turning to `COc1cccnc1C(=O)NCc1ccc(F)cc1`, the 50% inhibitory concentration (IC50) in data set [6], in data set [2] and in [5] was > 20 µM throughout.
As for `CCCCN(Cc1ccc(F)cc1)C(=O)c1ncccc1O`, the IC50 was 12 µM in [6], > 20 µM in data set [2], > 20 µM in data set [5] and 14 µM in data set [7]. The CC50 at 72 h in data set [8] was > 660 µM. For the same molecule, in data set [9], the EC50 is > 330 µM.
On to `O=c1oc2cccnc2c(=O)n1Cc1ccc(F)cc1`, for which the IC50 in [6], in data set [2] and in data set [5] was > 20 µM in each case. Also, in [8], the CC50 at 72 h turned out to be 311 µM. Moreover, in data set [9], the EC50 amounted to 73.5 µM. Besides, the selectivity ratio in data set [10] was found to be 4.3.
On to `O=c1oc2cccnc2c(=O)n1Cc1cccs1`, for which the IC50 in data set [6], in [2] and in data set [5] was > 20 µM throughout. Moreover, in data set [8], the CC50 at 72 h was found to be 363 µM. In addition, in data set [9], the concentration for a half-maximal effect (EC50) amounted to 69.9 µM. The selectivity ratio in data set [10] was determined as 5.2.
Take `O=C(NCc1cccc2ccccc12)c1ncccc1O`: the IC50 in [6], in data set [2] and in [5] was > 20 µM each time. In [1], the CC50 at 72 h worked out at 88.8 µM. In data set [3], the EC50 is 58.2 µM. The selectivity ratio in [4] amounted to 1.5.
As for `O=C(NCc1ccco1)c1ncccc1O`, the IC50 in data set [6] is 2.4 µM; in data set [2], > 20 µM; in data set [5], > 20 µM; in data set [7], 10 µM. The cytotoxic concentration (CC50) at 72 h in data set [1] is 575 µM. Moreover, the EC50 in data set [3] came out at 269 µM. Besides, the selectivity ratio in [4] amounted to 2.1.
`COc1cc(CNC(=O)c2ncccc2O)cc(OC)c1OC`: the IC50 in [6] was 2.5 µM; in data set [2], > 20 µM; in data set [5], > 20 µM; in data set [7], 9.8 µM. In addition, the CC50 at 72 h in [1] is > 500 µM. Further, in data set [3], the 50% effective concentration (EC50) stood at 58.7 µM. In addition, the selectivity ratio in data set [4] was > 9.
As to `O=C(NCc1ccc([N+](=O)[O-])cc1)c1ncccc1O`, the IC50 in [6] was 4 µM; in data set [2], > 20 µM; in data set [5], > 20 µM. Further, in data set [1], the CC50 at 72 h was determined as 127 µM. The EC50 in data set [3] amounted to 26.4 µM. Moreover, the selectivity ratio in [4] is 4.8.
As to `C=C(C)CN(Cc1ccc(F)cc1)C(=O)c1ncccc1O`, the IC50 in [6], in [2] and in [5] was > 20 µM in each case. In addition, the CC50 at 72 h in data set [8] came to 272 µM. Also, in [9], the EC50 is 279 µM. Also, the selectivity ratio in data set [10] is < 1.
Consider `CC(C)CCN(Cc1ccc(F)cc1)C(=O)c1ncccc1O`, for which the IC50 in data set [6], in data set [2] and in data set [5] was > 20 µM in each case. Also, the half-maximal cytotoxic concentration (CC50) at 72 h in data set [8] stood at 268 µM. Besides, the EC50 in data set [9] turned out to be 68.6 µM. Besides, the selectivity ratio in data set [10] is 3.9.
Regarding `O=C(NCc1ccc2[nH]ccc2c1)c1ncccc1O`, the IC50 is 4.6 µM in data set [6], > 20 µM in data set [2], > 20 µM in [5] and 8 µM in data set [7]. Also, the CC50 at 72 h in data set [1] was found to be 138 µM. Further, the EC50 in [3] amounted to 70 µM. The selectivity ratio in data set [4] came out at 2.
With `O=C(NCc1ccc(F)cc1)c1ccc(O)cn1`, the IC50 in [6], in [2] and in data set [5] was > 20 µM throughout.
For `O=C(NCc1ccc(F)c(Cl)c1)c1ncccc1O`, the IC50 is 4.2 µM in data set [6], > 20 µM in [2] and > 20 µM in data set [5]. Further, the CC50 at 72 h in [1] is 310 µM. Besides, the EC50 in [3] was 19.2 µM. Also, the selectivity ratio in [4] turned out to be 16.
As for `O=C(Nc1ccc(F)cc1)c1ncccc1O`, the IC50 in data set [6] was 8 µM; in data set [2] it was > 20 µM; in [5], > 20 µM. Further, the CC50 at 72 h in data set [1] is > 860 µM. For the same molecule, in data set [3], the EC50 was determined as 19.4 µM. The selectivity ratio in data set [4] is > 45.
For `O=C(NCc1ccco1)c1cccnc1O`, in data set [6], the IC50 was > 100 µM.
Regarding `O=C(NCc1ccc(C(F)(F)F)cc1)c1ncccc1O`, the half-maximal inhibitory concentration (IC50) in data set [6], in data set [2] and in [5] was > 20 µM each time. The CC50 at 72 h in data set [1] is 31.4 µM. Besides, the EC50 in [3] was 43.2 µM. The selectivity ratio in data set [4] was < 1.
